Only some compounds are listed: those with a hit (about 2.2% of all), similar ones and a draw of the others.
Cneo AK release: Cryptococcus neoformans cell lysis inducers, primary screen, AK release luminescence, single concentration; AID 651654, 2012; lysis activity, % at 15 µM; hit rate 0.2% among 360,000; C. neoformans lysis, adenylate kinase release luminescence, 4 h; normalised: neutral wells 0, clomiphene wells 100;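 active = mean lysis activity across replicates of at least 80%, whatever share of replicates individually reach that level; inactive = mean lysis activity below 80%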
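Signal: Adenylate kinase release luminescence | Assay system: Log-phase Cryptococcus neoformans yeast cells | Input: Cells at 5 × 10^6 per mL | Buffer or medium: Fresh YPD growth medium | Compound: Single dose | Schedule: Static 4 h at 37 °C with compound, 1 h detection | Controls: Clomiphene | Read-out: Luminescence rise reflecting yeast cell lysis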
Ecoli rRNA inh: reduced GFP signal of wild-type E. coli, primary screen, bacterial rRNA inhibitor project, GFP/RFP fluorescence, OD600, single point; AID 720706, 2013; E. coli WT GFP vs humanized-ribosome RFP mutants, 24 h; hits give low values; DMSO median 0, no signal -100; GFP signal change (wild-type ribosome), % (concentration not given with the values); hit rate 1.6% among 350,000;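 active = significant combined selectivity score with lowered wild-type GFP, culture density cut under 30%, mutant RFP and density less affected; inactive = any of these conditions unmet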
CR mimetic SO: reduction of superoxide in aged yeast, primary screen, HTS; S. cerevisiae aged cells, superoxide DHE fluorescence; hits give low values; superoxide response (% of plate mean), % at 10 µM; hit rate 0.18% among 330,000;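 active = superoxide response under a set limit, about three screen SD below normal, cut at about 65% in these data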;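 note: yeast aged for seven days with compound at 30 °C before DHE staining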
SUMO Mot1 rescue: yeast Mot1-301 growth rescue at high temperature, primary screen, SUMOylation pathway inhibitor project, S. cerevisiae, ATP luminescence, 38.5C; S. cerevisiae Mot1-301 growth rescue; percent above DMSO median, 100 means doubled; growth rescue, % at 18.8 µM; hit rate 1% among 320,000;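 active = every valid replicate shows activation above 250% relative to neutral control wells; inactive = the rest, any valid replicate at or below 250%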
PglD inh: C. jejuni PglD acetyltransferase inhibitors, primary screen, biochemical, DTNB colorimetric, single point; UDP-N-acetylbacillosamine N-acetyltransferase PglD (Campylobacter jejuni); purified PglD enzyme, DTNB colorimetric CoA detection; inhibition, % at 12.5 µM; hit rate 0.098% among 360,000; AID 602405, 2012; in the data active = inhibition above about 16%, passing the limit was not always enough
CR mimetic CP: superoxide lowering in aged yeast cells, confirmation, cherry picked compounds; shares compounds with CR mimetic SO; S. cerevisiae aging, superoxide DHE fluorescence; hits give low values; superoxide response (% of plate), % at 10 µM; hit rate 1% among 850; AID 434994, 2010;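 active = superoxide signal below 65% of the plate average of sample wells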;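 note: cells aged with compound for 7 days at 30 degrees C before staining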
DHE fluor count: DHE quenching or ROS scavenging interference in aged yeast, artefact control for yeast caloric restriction mimetic project, S. cerevisiae BY4741, flow cytometry. 850 tested, under 10 active. fluorescence response, % at 10 µM. shares compounds with CR mimetic SO. DHE fluorescence; hits give low values;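 active = fluorescence response below 15%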;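 note: lower means stronger quenching of DHE signal or ROS scavenging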
Numbers stand for hits.

COc1ccc(N/N=C(\C#N)C(N)=O)cc1 was read as Ecoli rRNA inh inactive, CR mimetic SO 48, SUMO Mot1 rescue inactive, CR mimetic CP inactive and DHE fluor count inactive.
Screening CS(=O)(=O)Nc1ccc2c(c1)[C@@H]1C[C@@H](CC(=O)NCCc3ccccc3)O[C@H](CO)[C@@H]1O2 returned Cneo AK release inactive, Ecoli rRNA inh inactive and PglD inh inactive.
`CNC[C@@H]1Oc2ccc(NS(C)(=O)=O)cc2C(=O)N([C@H](C)CO)C[C@H]1C` gave Cneo AK release inactive, Ecoli rRNA inh inactive and PglD inh inactive.
O=C(C[C@H]1C[C@H]2c3cc(NC(=O)C4CCC4)ccc3O[C@H]2[C@@H](CO)O1)NCc1ccncc1 was read as Cneo AK release inactive, Ecoli rRNA inh inactive and PglD inh inactive.
`C[C@H]1CCCCO[C@@H](CN(C)C(=O)C2CCCCC2)[C@@H](C)CN([C@@H](C)CO)C(=O)c2cc(NC(=O)C3CCCCC3)ccc2O1` gave Cneo AK release inactive, Ecoli rRNA inh inactive and PglD inh inactive.
CCSc1ncc(Cl)c(C(=O)Nc2ccc(S(N)(=O)=O)cc2)n1 was read as Cneo AK release inactive, Ecoli rRNA inh inactive, CR mimetic SO 63, SUMO Mot1 rescue inactive, PglD inh inactive, CR mimetic CP inactive and DHE fluor count inactive.
Screening O=C(Nc1ccc2ccccc2c1)c1ccc(Cl)cc1Cl returned Cneo AK release inactive, Ecoli rRNA inh inactive, CR mimetic SO 49.5, SUMO Mot1 rescue inactive, PglD inh inactive, CR mimetic CP inactive and DHE fluor count inactive.
For COc1cccc(NC(=O)CN2CCN(CC(=O)Nc3ccc(F)cc3)CC2)c1 the results were Cneo AK release inactive, Ecoli rRNA inh inactive, CR mimetic SO 61.1, SUMO Mot1 rescue inactive, PglD inh inactive, CR mimetic CP inactive and DHE fluor count inactive.
CCCCn1c(=O)c(-c2ccccc2)c(O)c2ccccc21 was read as Cneo AK release inactive, CR mimetic SO inactive, SUMO Mot1 rescue inactive and PglD inh inactive.
For Cc1cccc(-n2ncc3c(N4CCCC4)ncnc32)c1 the results were Cneo AK release inactive, CR mimetic SO inactive, SUMO Mot1 rescue inactive, PglD inh inactive, CR mimetic CP inactive and DHE fluor count inactive.
For CCN(CC)S(=O)(=O)c1cc(OC)c(Cl)cc1Cl the results were Cneo AK release inactive, Ecoli rRNA inh inactive, CR mimetic SO 58.5, SUMO Mot1 rescue inactive, PglD inh inactive, CR mimetic CP inactive and DHE fluor count inactive.
`N#CC(c1nc2ccccc2nc1N1CCCC1)S(=O)(=O)c1ccccc1` (stereo not given) gave Cneo AK release inactive, CR mimetic SO 63, SUMO Mot1 rescue inactive, PglD inh inactive, CR mimetic CP inactive and DHE fluor count inactive.
Screening Cc1ccc(NC(=O)CN2CCN(c3ccccn3)CC2)c(Cl)c1 returned CR mimetic SO inactive, SUMO Mot1 rescue inactive, CR mimetic CP inactive and DHE fluor count inactive.
For Cc1ccc(S(=O)(=O)N[C@H]2CC[C@@H](CCNC(=O)C3CCC3)O[C@H]2CO)cc1 the results were Cneo AK release inactive, Ecoli rRNA inh inactive and PglD inh inactive.
`CC1CC(C)CN(CC(=O)NCCc2ccc(S(N)(=O)=O)cc2)C1` (stereo not given) gave Ecoli rRNA inh inactive, CR mimetic SO 61.7, SUMO Mot1 rescue inactive, CR mimetic CP inactive and DHE fluor count inactive.
C[C@H]1CN([C@@H](C)CO)C(=O)Cc2cc(NC(=O)c3ccncc3)ccc2O[C@@H]1CN(C)S(C)(=O)=O was read as Ecoli rRNA inh inactive.
`Cc1ccc(/C=N/NC(=O)c2nnn(-c3nonc3N)c2CNc2ccccc2)cc1` gave Cneo AK release inactive, Ecoli rRNA inh inactive, CR mimetic SO 65, SUMO Mot1 rescue inactive, PglD inh inactive, CR mimetic CP inactive and DHE fluor count inactive.
For CN(C)CCCN=Cc1c(O)n(Cc2ccccc2)c(=O)c2ccccc12 the results were Cneo AK release inactive, CR mimetic SO inactive, SUMO Mot1 rescue inactive and PglD inh inactive.
`CC(=O)Nc1ccc(NC(=O)COC(=O)c2cc(S(=O)(=O)N3CCCC3)ccc2O)cc1` gave Cneo AK release inactive, Ecoli rRNA inh inactive, CR mimetic SO 62, SUMO Mot1 rescue inactive, PglD inh inactive, CR mimetic CP inactive and DHE fluor count inactive.
For COCCNC(=O)C[C@H]1C[C@@H]2c3cc(NC(=O)NC4CCCCC4)ccc3O[C@@H]2[C@@H](CO)O1 the results were Cneo AK release inactive, Ecoli rRNA inh inactive and PglD inh inactive.
Screening Cc1ccc(S(=O)(=O)CNC(=S)c2cccc(C)c2)cc1 returned Cneo AK release inactive, CR mimetic SO inactive, SUMO Mot1 rescue inactive and PglD inh inactive.
Screening COC(=O)CN(c1ccc(C)cc1)S(=O)(=O)c1ccc(F)cc1 returned Ecoli rRNA inh inactive, CR mimetic SO 49.9, SUMO Mot1 rescue inactive, CR mimetic CP inactive and DHE fluor count inactive.
For CCSc1ncc(Cl)c(C(=O)Nc2ccccc2C)n1 the results were Cneo AK release inactive, Ecoli rRNA inh inactive, CR mimetic SO 62, SUMO Mot1 rescue inactive, PglD inh inactive, CR mimetic CP inactive and DHE fluor count inactive.
`Cc1ccc(C)c(-n2c(-c3ccc(Br)cc3)csc2=NC(=O)c2ccccc2F)c1` gave Cneo AK release inactive, Ecoli rRNA inh inactive, CR mimetic SO 53, SUMO Mot1 rescue inactive, PglD inh inactive, CR mimetic CP inactive and DHE fluor count inactive.
Screening CC(C)CC#Cc1cnc2c(c1)C(=O)N([C@H](C)CO)C[C@H](C)[C@H](CN(C)C(=O)CN1CCOCC1)O2 returned Cneo AK release inactive, Ecoli rRNA inh inactive and PglD inh inactive.
Screening CC1CCCN(S(=O)(=O)c2ccc(C(=O)Nc3nnc(C4CC4)o3)cc2)C1 (stereo not given) returned Cneo AK release inactive, Ecoli rRNA inh inactive, CR mimetic SO 64.7, SUMO Mot1 rescue inactive, PglD inh inactive, CR mimetic CP inactive and DHE fluor count inactive.
COCC(=O)Nc1ccc2c(c1)[C@H]1C[C@@H](CC(=O)NC3CCCCC3)O[C@@H](CO)[C@H]1O2 was read as Cneo AK release inactive, Ecoli rRNA inh inactive and PglD inh inactive.
For CC(=O)c1ccc(N/N=C2/CCCNC2=O)cc1 the results were Cneo AK release inactive, CR mimetic SO 63, SUMO Mot1 rescue inactive, PglD inh inactive, CR mimetic CP inactive and DHE fluor count inactive.

High-throughput results deposited in PubChem by several laboratories.
